{
  "source": "paper PMC6904115",
  "about": "(Neuropharmacology, 2019)",
  "key": {"Y1 receptor [1]": {"target": "T1, Y1 receptor (Rattus norvegicus, UniProt P21555)", "T1 sequence (P21555 1-382)": "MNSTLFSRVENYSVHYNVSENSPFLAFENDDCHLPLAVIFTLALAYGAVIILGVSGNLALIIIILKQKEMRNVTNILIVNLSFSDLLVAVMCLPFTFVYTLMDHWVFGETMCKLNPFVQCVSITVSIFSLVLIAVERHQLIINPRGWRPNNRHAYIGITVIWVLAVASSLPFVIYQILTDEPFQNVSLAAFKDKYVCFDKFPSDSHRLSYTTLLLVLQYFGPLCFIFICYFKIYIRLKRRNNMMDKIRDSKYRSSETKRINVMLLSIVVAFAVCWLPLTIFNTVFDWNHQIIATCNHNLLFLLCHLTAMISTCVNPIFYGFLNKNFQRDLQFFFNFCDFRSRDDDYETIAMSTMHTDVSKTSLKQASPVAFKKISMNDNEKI", "test": "Y1 receptor internalization", "assay_type": "cell-based", "settings": "for Y1 receptor internalization / NPY release by chemical stimulus, summary: spinal cord slices"}, "[2]": {"system": "substance P release in the dorsal horn", "settings": "ref Chen et al., cited from earlier work"}, "Y1 receptor [3]": {"target": "T1, Y1 receptor", "assay_type": "cell-based", "settings": "with 100 nM NPY; each inhibitor 10 μM; 35 °C, 10 min"}, "Y1 receptor [4]": {"target": "T1, Y1 receptor", "test": "Y1 receptor internalization induced by capsaicin stimulation of the dorsal root", "assay_type": "cell-based", "method_in_brief": "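Rat lumbar (L2-L4) slices, 400 μm, keeping one >8 mm dorsal root; recovered 1 h at 35 °C in aCSF (5 mM KCl). Root sealed with grease into side compartment of aCSF + 1 μM capsaicin, 10 min, while slice superfused at 35 °C; 10 min further superfusion, immersion-fixed, 25 μm cryosections, Y1 antiserum 1:500, confocal. Ipsilateral vs contralateral; repeated-measures 2-way ANOVA, Holm-Sidak.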"}, "[5]": {"system": "opioid release in spinal cord slices", "settings": "cited from earlier work"}, "[6]": {"system": "inhibitory interneurons in the dorsal horn", "settings": "four classes of inhibitory interneurons; ref Polgar et al. (2013); cited from earlier work"}, "MOR": {"system": "MOR", "settings": "ref Song and Marvizon, 2003a; cited from earlier work"}, "NK1R": {"system": "NK1R", "settings": "compared with endogenous opioids; ref Marvizon et al., 2003b; cited from earlier work"}, "Y1 receptor [7]": {"target": "T1, Y1 receptor", "assay_type": "cell-based"}},
  "note": "Entries after “also recorded” stand apart in the source; their conditions may differ.",
  "data": [
    {"molecule": "O=C(Nc1ncnc2c1ncn2[C@@H]1O[C@@H]2COP(=O)(O)OC2C1O)c1ccccc1", "note": "(stereo in doubt) [6-Bnz-cAMP, 6-benzoyl-3′,5′-cyclic monophosphate]", "values": [
      {"measurement": "Y1 receptor internalization by protein kinase A activator", "setting": "Y1 receptor [1]; 10 nM, 60 min, 35 °C", "result": "induced a substantial amount of Y1 receptor internalization"},
      {"measurement": "Y1 receptor internalization / NPY release by chemical stimulus, summary", "setting": "Y1 receptor [1]", "result": "induced Y1 receptor internalization"}
    ]},
    {"molecule": "Nc1ncnc2c1nc(Br)n2[C@@H]1O[C@@H]2COP(=O)(O)O[C@H]2[C@H]1O", "note": "[8-Br-cAMP, 8-bromoadenosine-3′,5′-cyclic monophosphate]", "values": [
      {"measurement": "substance P release by cell-permeable cAMP analogs", "setting": "[2]; dorsal horn, 2018", "result": "induce substance P release"}
    ]},
    {"molecule": "CC(N)C(=O)N1CCCC1C#N", "note": "(stereo not drawn) [Ala-Pyrr-CN, alanine-pyrrolidine-nitrile]", "values": [
      {"measurement": "effect on NPY-induced Y1 receptor internalization", "setting": "Y1 receptor [3]", "result": "did not significantly increase NPY-induced Y1 receptor internalization"}
    ]},
    {"molecule": "CC1(C)C(=O)N=C2C1=C(O)C(=O)c1ccccc12", "note": "[BVT948, 4-hydroxy-3,3-dimethyl-2H-benz[g]indole-2,5(3H)-dione]", "values": [
      {"measurement": "substance P release by BVT948", "setting": "[2]; 2014b, Chen et al., 2010", "result": "increases substance P release"},
      {"measurement": "Y1 receptor internalization after BVT948 preincubation and NMDA+D-Ser", "setting": "Y1 receptor [1]; 10 μM BVT948 60 min, then 10 μM NMDA + D-serine 2 min, 8 min aCSF", "result": "also released NPY"}
    ]},
    {"molecule": "N#Cc1cc2[nH]c(=O)c(=O)[nH]c2cc1[N+](=O)[O-]", "note": "[CNQX]", "values": [
      {"measurement": "effect on capsaicin-induced Y1R internalization", "setting": "Y1 receptor [1]; 10 μM CNQX with 1 μM capsaicin, 10 min, whole slice", "result": "decreased the Y1R internalization induced by capsaicin to near control levels"},
      {"measurement": "effect on dorsal root capsaicin-induced Y1 internalization", "setting": "Y1 receptor [4]; slice superfused with 10 μM CNQX 10 min, 1 μM capsaicin on dorsal root", "result": "blocked; also recorded: eliminated the effect of capsaicin"}
    ]},
    {"molecule": "[Cl-].[K+]", "note": "[KCl]", "values": [
      {"measurement": "neurons with Y1 receptor internalization, KCl", "setting": "Y1 receptor [1]; 30 mM KCl 2 min, then 8 min aCSF, 35 °C", "result": "> 80", "unit": "%"},
      {"measurement": "Y1 receptor internalization / NPY release by chemical stimulus, summary", "setting": "Y1 receptor [1]", "result": "induced Y1 receptor internalization"},
      {"measurement": "opioid release by KCl", "setting": "[5]; 30 mM KCl, 2 min, spinal cord slices, ref Chen et al., 2008", "result": "induced abundant opioid release"}
    ]},
    {"molecule": "COc1cc(CNC(=O)CCCC/C=C/C(C)C)ccc1O", "note": "[capsaicin]", "values": [
      {"measurement": "pERK induction", "setting": "[6]", "result": "induced pERK only in the galanin and NPY neurons"},
      {"measurement": "neurons with Y1 receptor internalization, capsaicin", "setting": "Y1 receptor [1]; 1 μM capsaicin, 10 min, whole slice, 35 °C", "result": "approximately 50%"},
      {"measurement": "Y1 receptor internalization / NPY release by chemical stimulus, summary", "setting": "Y1 receptor [1]", "result": "induced Y1 receptor internalization"},
      {"measurement": "Y1 receptor internalization by dorsal root capsaicin", "setting": "Y1 receptor [4]; 1 μM capsaicin on dorsal root (side chamber), 10 min", "result": "induced NPY release; also recorded: evoked substantial Y1 receptor internalization, which was significantly higher than in control slices"},
      {"measurement": "opioid release by capsaicin", "setting": "[5]; dorsal horn, ref Song and Marvizon, 2003b", "result": "not opioid release"}
    ]},
    {"molecule": "Ile-Pro-Ile", "values": [
      {"measurement": "effect on NPY-induced Y1 receptor internalization", "setting": "Y1 receptor [3]", "result": "did not significantly increase NPY-induced Y1 receptor internalization"}
    ]},
    {"molecule": "Leu-enkephalin", "values": [
      {"measurement": "reduction by peptidases of potency to induce MOR internalization", "setting": "MOR", "result": "two orders of magnitude"}
    ]},
    {"molecule": "formalin", "values": [
      {"measurement": "pERK induction", "setting": "[6]", "result": "induced pERK only in the galanin and NPY neurons"}
    ]},
    {"molecule": "substance P", "values": [
      {"measurement": "cleavage by peptidases", "setting": "NK1R", "result": "much less readily"}
    ]},
    {"molecule": "ω-conotoxin MVIIC", "values": [
      {"measurement": "effect on electrically evoked Y1 receptor internalization, ipsilateral", "setting": "Y1 receptor [7]", "result": "decreased"}
    ]}
  ]
}
